Assay results: ChEMBL document CHEMBL1152866, “Modulation of gene expression via disruption of NF-kappaB signaling by a bacterial small molecule” (Science, 2008)
Active and inactive are the calls of the source.

How the values were obtained:
[1] = target: T1, Inhibitor of nuclear factor kappa-B kinase subunit alpha (Mus musculus) (UniProt Q60680); assay: Inhibition of LPS-induced IkappaBalpha phosphorylation in mouse BMDM measured up to 120 mins by Western blot analysis
T1 sequence (whole entry): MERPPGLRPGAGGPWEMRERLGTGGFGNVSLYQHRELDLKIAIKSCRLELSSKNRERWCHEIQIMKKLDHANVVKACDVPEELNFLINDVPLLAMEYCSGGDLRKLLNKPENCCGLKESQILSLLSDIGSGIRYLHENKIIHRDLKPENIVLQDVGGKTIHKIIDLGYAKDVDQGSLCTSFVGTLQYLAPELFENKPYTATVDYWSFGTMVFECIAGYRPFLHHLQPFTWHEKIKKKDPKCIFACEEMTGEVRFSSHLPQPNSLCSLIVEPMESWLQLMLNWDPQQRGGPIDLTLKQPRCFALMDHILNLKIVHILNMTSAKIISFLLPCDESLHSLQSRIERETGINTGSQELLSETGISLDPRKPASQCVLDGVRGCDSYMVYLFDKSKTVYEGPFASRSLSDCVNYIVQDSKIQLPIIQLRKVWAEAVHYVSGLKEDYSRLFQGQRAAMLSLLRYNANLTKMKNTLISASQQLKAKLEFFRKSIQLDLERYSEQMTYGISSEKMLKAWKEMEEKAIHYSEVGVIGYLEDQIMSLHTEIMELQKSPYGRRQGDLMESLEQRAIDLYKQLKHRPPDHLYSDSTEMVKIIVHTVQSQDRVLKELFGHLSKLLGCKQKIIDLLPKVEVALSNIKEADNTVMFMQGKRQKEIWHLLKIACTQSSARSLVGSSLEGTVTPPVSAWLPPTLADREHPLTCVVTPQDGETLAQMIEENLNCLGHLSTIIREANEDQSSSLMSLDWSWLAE

[2] = target: T2, Inhibitor of nuclear factor kappa-B kinase subunit alpha (Homo sapiens) (UniProt O15111); assay: Inhibition of LPS-induced IkappaBalpha phosphorylation in human THP1 cells measured up to 120 mins by Western blot analysis; assay type: cell-based; conditions: THP-1
T2 sequence (whole entry): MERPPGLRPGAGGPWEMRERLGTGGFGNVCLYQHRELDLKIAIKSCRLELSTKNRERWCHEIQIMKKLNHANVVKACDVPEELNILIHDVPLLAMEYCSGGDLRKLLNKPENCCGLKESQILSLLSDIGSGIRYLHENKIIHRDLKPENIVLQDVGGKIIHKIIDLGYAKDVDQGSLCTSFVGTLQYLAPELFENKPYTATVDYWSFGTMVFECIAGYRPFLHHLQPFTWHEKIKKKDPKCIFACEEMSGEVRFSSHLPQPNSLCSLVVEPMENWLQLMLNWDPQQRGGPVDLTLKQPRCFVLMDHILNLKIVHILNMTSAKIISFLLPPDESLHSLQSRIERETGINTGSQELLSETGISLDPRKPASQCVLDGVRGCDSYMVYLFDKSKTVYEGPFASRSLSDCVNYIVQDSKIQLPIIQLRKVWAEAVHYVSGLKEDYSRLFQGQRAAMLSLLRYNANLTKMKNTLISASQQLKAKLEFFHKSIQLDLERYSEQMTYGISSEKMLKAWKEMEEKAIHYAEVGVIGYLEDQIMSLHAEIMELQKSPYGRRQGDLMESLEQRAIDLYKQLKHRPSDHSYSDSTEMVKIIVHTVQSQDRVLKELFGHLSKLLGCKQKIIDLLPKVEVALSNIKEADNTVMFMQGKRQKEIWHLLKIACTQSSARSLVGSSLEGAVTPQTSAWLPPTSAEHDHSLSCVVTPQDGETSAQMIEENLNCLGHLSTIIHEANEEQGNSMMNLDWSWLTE

[3] = target: Transcription factor p65 (Mus musculus) (UniProt Q04207); assay: Inhibition of LPS-induced RelA phosphorylation in [32P]orthophosphate metabolically labelled mouse BMDM assessed as phosphorylated IkappaBbeta/RelA binding measured up to 120 mins in absence of IkappaBalpha by SDS-PAGE and autoradiography
Transcription factor p65 (Mus musculus), sequence (Q04207 whole entry): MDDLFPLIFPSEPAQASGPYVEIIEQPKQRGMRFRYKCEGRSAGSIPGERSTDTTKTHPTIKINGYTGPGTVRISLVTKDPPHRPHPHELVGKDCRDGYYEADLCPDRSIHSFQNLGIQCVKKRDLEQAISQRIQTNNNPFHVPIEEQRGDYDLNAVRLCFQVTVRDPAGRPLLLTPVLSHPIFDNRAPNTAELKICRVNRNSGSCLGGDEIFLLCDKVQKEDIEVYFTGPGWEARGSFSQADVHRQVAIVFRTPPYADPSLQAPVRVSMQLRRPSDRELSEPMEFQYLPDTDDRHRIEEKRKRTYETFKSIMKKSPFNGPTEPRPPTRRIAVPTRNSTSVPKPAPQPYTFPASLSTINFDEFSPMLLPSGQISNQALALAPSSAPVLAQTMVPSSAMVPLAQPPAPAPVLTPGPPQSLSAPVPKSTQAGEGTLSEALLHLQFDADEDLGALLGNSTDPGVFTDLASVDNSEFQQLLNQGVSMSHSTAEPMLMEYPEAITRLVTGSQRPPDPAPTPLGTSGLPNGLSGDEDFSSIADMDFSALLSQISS

BMDM [4] = assay: Inhibition of LPS-induced MCP-1 mRNA expression in mouse BMDM up to 3 hrs by Northern blot analysis; assay type: functional, cell-based
BMDM [5] = assay: Inhibition of LPS-induced RANTES mRNA expression in mouse BMDM up to 3 hrs by Northern blot analysis; assay type: functional, cell-based
BMDM [6] = assay: Inhibition of LPS-induced IL-12beta mRNA expression in mouse BMDM up to 3 hrs by Northern blot analysis; assay type: functional, cell-based
Macrophage [7] = assay: Inhibition of LPS-induced c-jun mRNA expression in mouse alveolar macrophages after 90 mins by Northern blot analysis; assay type: functional, cell-based
Macrophage [8] = assay: Inhibition of LPS-induced TNF mRNA expression in mouse alveolar macrophages after 90 mins by Northern blot analysis; assay type: functional, cell-based
MEF [9] = assay: Inhibition of LPS-induced RANTES mRNA expression in MEF after 90 mins by Northern blot analysis; assay type: functional, cell-based; conditions: Mus musculus
BMDM [10] = assay: Inhibition of heat-killed Staphylococcus aureus-induced TNF mRNA expression in mouse BMDM by Northern blot analysis; assay type: functional, cell-based
MEF [11] = assay: Effect on TNF-induced RANTES mRNA expression in MEF by Northern blot analysis; assay type: functional, cell-based; conditions: Mus musculus
MEF [12] = assay: Effect on TNF-induced c-jun mRNA expression in MEF by Northern blot analysis; assay type: functional, cell-based; conditions: Mus musculus
MEF [13] = assay: Inhibition of TNF-induced IkappaBalpha expression in mouse MEF up to 120 mins by Western blot analysis; assay type: functional, cell-based
[14] = target: MAP kinase p38 (Mus musculus) (UniProt P47811+O08911+Q9WUI1+Q9Z1B7); assay: Inhibition of TNF-induced p38 phosphorylation in mouse MEF up to 120 mins by Western blot analysis
Epithelial cell [15] = assay: Inhibition of TNF-induced IkappaBbeta expression in human bronchial epithelial cells up to 120 mins by Western blot analysis; assay type: functional, cell-based
Epithelial cell [16] = assay: Inhibition of TNF-induced RelA expression in human bronchial epithelial cells up to 120 mins by Western blot analysis; assay type: functional, cell-based
[17] = target: MAP kinase p38 (Homo sapiens) (UniProt O15264+Q15759+Q16539+P53778); assay: Inhibition of TNF-induced p38 phosphorylation in human bronchial epithelial cells up to 120 mins by Western blot analysis; assay type: cell-based; conditions: Epithelial cell
Mus musculus = species: Mus musculus; assay: Suppression of LPS-induced TNF expression in C57BL/6 transgenic mouse bearing IkappaBalpha-reporter after 2 hrs by luciferase reporter gene assay; assay type: functional, organism-based
Procedure, shortened: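 Animals received an injection of vehicle, LPS, C12, or LPS plus C12. Whole-animal bioluminescence was recorded 2 hours after injection as the read-out of reporter activity.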

WI-38 = assay: Induction of apoptosis in TNF-stimulated human WI38 fibroblast assessed as PARP cleavage after 2 hrs by Western blot analysis; assay type: functional, cell-based
Procedure, shortened: (§1)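 WI38 lung fibroblasts and bronchial epithelial cells were stimulated for 2 hours. The same Western blot was probed for PARP cleavage, total IκBα and phosphorylated IκBα.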

[18] = target: T2, Inhibitor of nuclear factor kappa-B kinase subunit alpha (Homo sapiens); assay: Inhibition of IkappaBalpha phosphorylation in human WI38 cells assessed after 2 hrs by Western blot analysis; assay type: cell-based; conditions: WI-38; procedure, shortened: as §1
[19] = target: T2, Inhibitor of nuclear factor kappa-B kinase subunit alpha (Homo sapiens); assay: Inhibition of IkappaBalpha in human bronchial epithelial cells assessed after 2 hrs by Western blot analysis; assay type: cell-based; conditions: Epithelial cell; procedure, shortened: as §1

Measured: Activity

CCCCCCCCCC(=O)CC(=O)N[C@H]1CCOC1=O
active: [1] | [2] | [3] | BMDM [4] Dose-dependent effect | BMDM [5] Dose-dependent effect | BMDM [6] Dose-dependent effect | Macrophage [7] Dose-dependent effect | Macrophage [8] Dose-dependent effect | MEF [9] Dose-dependent effect | BMDM [10] | MEF [11] | MEF [12] | MEF [13] | [14] | Epithelial cell [15] | Epithelial cell [16] | [17] | Mus musculus | WI-38 | [18] | [19]
